Source: ChEMBL document CHEMBL4024801, “Synthesis and Structure-Activity Relationship (SAR) Studies of Novel Pyrazolopyridine Derivatives as Inhibitors of Enterovirus Replication” (J Med Chem, 2018)

Key:
[1] = tested on: Coxsackievirus B3; experiment: Antiviral activity against Coxsackievirus B3 infected in human HeLa-RW cells assessed as protection against virus-induced cytopathic effect after 3 to 4 days by crystal violet staining-based spectrophotometric method; assay type: functional, cell-based; settings: Enterovirus B
Outline: (§1)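 HeLa-RW cells grown in DMEM with penicillin, streptomycin, glutamine and 10% FBS. They were infected at a low MOI pre-set to give full CPE in 3-4 days. Compound in DMSO was added as serial 2-fold dilutions (7 points), each in triplicate. When control CPE was maximal, cells were fixed with 4% formaldehyde, stained with 0.25% crystal violet and read at OD590. EC50 came from a four-parameter or sigmoidal fit.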

[2] = tested on: Poliovirus 1; experiment: Antiviral activity against Poliovirus 1 infected in human HeLa-RW cells assessed as protection against virus-induced cytopathic effect after 3 to 4 days by crystal violet staining-based spectrophotometric method; assay type: functional, cell-based; settings: Enterovirus C; outline: as §1
[3] = Selectivity index, ratio of CC50 for human HeLa-RW cells to EC50 for Coxsackievirus B3; assay type: toxicity; settings: read-out: Ratio CC50/EC50
Outline: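 HeLa-RW cells in DMEM with 10% FBS were used for both arms. For EC50, cells were infected with CVB3-H3 at a low MOI giving full CPE in 3–4 days and exposed to 2-fold compound dilutions, in triplicate, with a 7-point fit. For CC50, uninfected cells got 2-fold dilutions for the same period. Both arms were fixed, crystal violet-stained and read at OD590.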

[4] = Selectivity index, ratio of CC50 for monkey LLC-MK2 cells to EC50 for Enterovirus A71; assay type: toxicity; settings: read-out: Ratio CC50/EC50
Outline: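 LLC-MK2 cells in DMEM with 10% FBS were used for both arms. For EC50, cells were infected with EV-A71 at a low MOI giving full CPE in 3–4 days and exposed to 2-fold compound dilutions, in triplicate. For CC50, uninfected cells got 2-fold dilutions for the same period. Both arms were formaldehyde-fixed, crystal violet-stained and read at OD590.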

[5] = tested on: LLC-MK2; experiment: Cytotoxicity against monkey LLC-MK2 cells after 3 to 4 days by crystal violet staining-based spectrophotometric method; assay type: cell-based, Macaca mulatta; settings: rhesus monkey
Outline: (§2)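 Uninfected cells (HeLa-RW or LLC-MK2, in DMEM with penicillin, streptomycin, glutamine and 10% FBS) were exposed to serial 2-fold compound dilutions for the same period as the CPE assay. They were then fixed with formaldehyde, stained with crystal violet and read by OD590 spectrophotometry to derive CC50. Values are means ± s.d. of 3 experiments, or the average of triplicates in one.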

[6] = Cytotoxicity against human HeLa-RW cells after 3 to 4 days by crystal violet staining-based spectrophotometric method; assay type: cell-based; settings: hela-rw; outline: as §2
[7] = tested on: Enterovirus A71; experiment: Antiviral activity against Enterovirus A71 infected in monkey LLC-MK2 cells assessed as protection against virus-induced cytopathic effect after 3 to 4 days by crystal violet staining-based spectrophotometric method; assay type: functional, cell-based; settings: Enterovirus A
Outline: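 EV-A71 was tested in LLC-MK2 cells grown in DMEM with 10% FBS, penicillin, streptomycin and glutamine, at a low MOI preset to give full CPE in 3–4 days. Compound was dissolved in DMSO and diluted 2-fold, in triplicate. Cells were fixed with formaldehyde when control CPE was maximal, then stained with crystal violet and read at OD590. EC50 came from a 7-point four-parameter or sigmoidal fit.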

[8] = tested on: Poliovirus 3; experiment: Antiviral activity against Poliovirus 3 infected in human HeLa-RW cells assessed as protection against virus-induced cytopathic effect after 3 to 4 days by crystal violet staining-based spectrophotometric method; assay type: functional, cell-based; settings: Enterovirus C; outline: as §1

Structure (SMILES) | EC50 [1] | EC50 [2] | selectivity ratio [3] | selectivity ratio [4] | CC50 [5] | CC50 [6] | EC50 [7] | EC50 [8]
CC(C)n1ncc2c(C(=O)Nc3ccc(F)cc3)cc(C3CC3)nc21 | 3.3 µM | > 25 µM | 3 | 3.9 | 12.5 µM | 10 µM | 3.2 µM | > 25 µM
CC(C)n1ncc2c(C(=O)Nc3cccc(F)c3)cc(-c3cccs3)nc21 | 0.8 µM | > 25 µM | > 250 | > 83.3 | > 200 µM | > 200 µM | 2.4 µM | > 25 µM
CC(C)n1ncc2c(C(=O)Nc3ccccc3S(N)(=O)=O)cc(-c3cccs3)nc21 | 2.6 µM | > 25 µM | 3.8 | 10 | 25 µM | 10 µM | 2.5 µM | > 25 µM
CC(C)n1ncc2c(C(=O)Nc3c(F)cccc3F)cc(-c3cccs3)nc21 | 3.2 µM | > 25 µM | > 62.5 | > 58.8 | > 200 µM | > 200 µM | 3.4 µM | > 25 µM
CC(C)n1ncc2c(C(=O)Nc3cccc(S(=O)(=O)N(C)C)c3)cc(-c3cccs3)nc21 | 1 µM | > 10 µM | 12 | > 250 | > 200 µM | 12 µM | 0.8 µM | > 10 µM
CC(C)n1ncc2c(C(=O)Nc3cccc(F)c3F)cc(-c3cccs3)nc21 | 2.7 µM | > 25 µM | > 74.1 | 25 | 75 µM | > 200 µM | 3 µM | > 25 µM
CC(C)n1ncc2c(C(=O)Nc3ncccn3)cc(-c3cccs3)nc21 | 0.6 µM | > 10 µM | 62.5 | 150 | 75 µM | 37.5 µM | 0.5 µM | > 10 µM
CC(C)n1ncc2c(C(=O)Nc3ccccn3)cc(-c3ccccc3)nc21 | 1.6 µM | > 25 µM | 11.8 | 17.9 | 12.5 µM | 18.8 µM | 0.7 µM | > 25 µM
CC(C)n1ncc2c(C(=O)Nc3ncccn3)cc(-c3ccsc3)nc21 | 1.2 µM | > 10 µM | 33.3 | 41.7 | 50 µM | 40 µM | 1.2 µM | > 10 µM
CC(C)n1ncc2c(C(=O)Nc3ccc(F)cc3)cc(-c3cccs3)nc21 | 0.7 µM | > 25 µM | > 286 | > 222 | > 200 µM | > 200 µM | 0.9 µM | > 25 µM
CC(C)n1ncc2c(C(=O)Nc3ccncn3)cc(-c3cccs3)nc21 | 0.6 µM | > 10 µM | 33.3 | 100 | 50 µM | 20 µM | 0.5 µM | > 10 µM
CNS(=O)(=O)c1cccc(NC(=O)c2cc(-c3cccs3)nc3c2cnn3C(C)C)c1 | 0.5 µM | > 10 µM | 24 | 35.7 | 25 µM | 12 µM | 0.7 µM | > 10 µM
CC(C)n1ncc2c(C(=O)Nc3c(F)cc(F)cc3F)cc(-c3cccs3)nc21 | 1.8 µM | > 25 µM | > 111 | > 66.7 | > 200 µM | > 200 µM | 3 µM | > 25 µM
CC(C)n1ncc2c(C(=O)Nc3ccc(S(C)(=O)=O)cc3)cc(-c3cccs3)nc21 | 1 µM | > 10 µM | 200 | 100 | 50 µM | 200 µM | 0.5 µM | > 10 µM
CC(C)n1ncc2c(C(=O)Nc3ccccn3)cc(-c3cccs3)nc21 | 0.8 µM | > 10 µM | > 250 | > 400 | > 200 µM | > 200 µM | 0.5 µM | > 10 µM
CC(C)n1ncc2c(C(=O)Nc3ccc(F)cc3F)cc(-c3cccs3)nc21 | 1.4 µM | > 25 µM | > 143 | > 125 | > 200 µM | > 200 µM | 1.6 µM | > 25 µM
CC(C)n1ncc2c(C(=O)Nc3cc(F)ccc3F)cc(-c3cccs3)nc21 | 2.7 µM | > 25 µM | > 74.1 | 28.6 | 100 µM | > 200 µM | 3.5 µM | > 25 µM
CC(C)n1ncc2c(C(=O)Nc3ccccn3)cc(C3CC3)nc21 | 4.7 µM | > 25 µM | 5.3 | 5.3 | 25 µM | 25 µM | 4.7 µM | > 25 µM
CC(C)n1ncc2c(C(=O)Nc3ccncc3)cc(-c3cccs3)nc21 | 0.6 µM | > 10 µM | 10 | 15.8 | 6.3 µM | 6 µM | 0.4 µM | > 10 µM
CC(C)n1ncc2c(C(=O)Nc3ccncn3)cc(-c3ccsc3)nc21 | 1.2 µM | > 10 µM | > 167 | > 250 | > 200 µM | > 200 µM | 0.8 µM | > 10 µM
CC(C)n1ncc2c(C(=O)Nc3ccccn3)cc(-c3ccsc3)nc21 | 1.2 µM | > 10 µM | 15 | 31.3 | 25 µM | 18 µM | 0.8 µM | > 10 µM
